The target in experiment [1] is T1, 5-hydroxytryptamine receptor 1B (Homo sapiens, UniProt P28222). Kind of experiment: Binding affinity at cloned human 5-hydroxytryptamine 1B receptor stably expressed in CHO cells by [3H]5-HT displacement. In kind it is cell-based.
Experiment [2] deals with T2, 5-hydroxytryptamine receptor 1D (Homo sapiens, UniProt P28221). Briefly: Agonist-induced [35S]- GTPgammaS binding in CHO cells stably transfected with 5-hydroxytryptamine 1D receptor. Type of experiment: cell-based. The essentials:
(§1)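 Membranes from thawed CHO cells with human 5-HT1D, prepared in ice-cold 20 mM Hepes/EDTA at pH 7.4, spun at 40000g. Assay buffer: 100 mM NaCl, 10 mM MgCl2, 0.1% ascorbate, 10 μM pargyline. GDP 100 μM plus drug, 20 min at 30 °C, then ice 15 min. Then 100 pM [35S]GTPγS, 30 min at 30 °C, filtration. Emax is taken as % of maximal 5-HT response; duplicates, 2–5 occasions.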

The target in experiment [3] is T2, 5-hydroxytryptamine receptor 1D. Kind of experiment: Binding affinity at human cloned 5-hydroxytryptamine 1D receptor stably expressed in CHO cells by [3H]5-HT displacement. Type of experiment: cell-based. The essentials:
(§2)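 Membranes from thawed CHO cells with human 5-HT1B or 5-HT1D, washed in 50 mM Tris-HCl pH 7.7, preincubated 10 min at 37 °C to remove endogenous 5-HT. Buffer holds 0.1% ascorbate, 10 μM pargyline and 4 mM CaCl2. Uses 2.0 nM [3H]5-HT, 30 min at 37 °C; 10 μM 5-HT defines nonspecific binding. Filtration; IC50 by nonlinear regression; duplicates, 2–5 occasions.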

Experiment [4] has the same target. Briefly: Maximum stimulation of [35S]GTP-gamma-S, binding in CHO cells expressing human 5-HT-1d relative to 5-HT. Type of experiment: functional, cell-based. The essentials: as §1
On the technique in general: Binding of GTPγS marks nucleotide exchange on a G protein.

The nature of experiment [5]: Ratio of IC50 for human 5-HT1B to human 5-HT1D receptors.
Experiment [6] deals with T1, 5-hydroxytryptamine receptor 1B. Kind of experiment: Displacement of [3H]5-HT binding to cloned 5-hydroxytryptamine 1B receptor stably expressed in CHO cells. In kind it is cell-based. The essentials: as §2
Experiment [7] has as its target T2, 5-hydroxytryptamine receptor 1D. Kind of experiment: Displacement of [3H]5-HT binding to cloned human 5-hydroxytryptamine 1D receptor stably expressed in CHO cells. Type of experiment: cell-based. Put shortly:
as §2
A general note: Loss of bound radioactivity is the signal in a displacement assay; it reports binding, not function.

T1 sequence (P28222 whole entry): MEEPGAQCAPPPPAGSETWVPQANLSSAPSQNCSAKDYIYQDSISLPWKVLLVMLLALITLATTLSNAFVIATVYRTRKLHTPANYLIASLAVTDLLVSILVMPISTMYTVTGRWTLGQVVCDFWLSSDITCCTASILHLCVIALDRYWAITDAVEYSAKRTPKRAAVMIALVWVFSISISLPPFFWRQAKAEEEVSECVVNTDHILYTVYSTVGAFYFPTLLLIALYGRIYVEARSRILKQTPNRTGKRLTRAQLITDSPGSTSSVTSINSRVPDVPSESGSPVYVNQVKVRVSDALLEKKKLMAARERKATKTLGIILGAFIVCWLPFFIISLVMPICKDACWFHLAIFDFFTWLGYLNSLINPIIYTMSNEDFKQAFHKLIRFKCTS
T2 sequence (P28221 whole entry): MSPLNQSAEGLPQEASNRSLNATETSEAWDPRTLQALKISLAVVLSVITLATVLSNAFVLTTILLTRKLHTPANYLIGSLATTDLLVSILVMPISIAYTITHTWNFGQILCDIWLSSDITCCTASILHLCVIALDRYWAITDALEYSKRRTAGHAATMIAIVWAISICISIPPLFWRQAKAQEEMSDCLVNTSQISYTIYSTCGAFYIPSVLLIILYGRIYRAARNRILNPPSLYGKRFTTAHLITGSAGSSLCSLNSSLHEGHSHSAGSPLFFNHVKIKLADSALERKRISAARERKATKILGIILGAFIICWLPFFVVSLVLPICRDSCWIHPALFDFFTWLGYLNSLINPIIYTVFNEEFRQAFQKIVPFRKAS

With `NC(=O)OC[C@H](NC1CCN(CCCc2c[nH]c3ccc(-n4cnnc4)cc23)CC1)c1ccccc1`, the results for the IC50 in experiment [1] and in experiment [3] were 120 nM and 4.7 nM, respectively. Also, the EC50 in experiment [2] is 9.3 nM. Further, in experiment [4], the Efficacy was determined as 73%. Moreover, in experiment [5], the Selectivity was determined as 26.
`CS(=O)(=O)NC[C@H](NC1CCN(CCCc2c[nH]c3ccc(-n4cnnc4)cc23)CC1)c1ccccc1`: the IC50 in experiment [1] amounted to 78 nM; in experiment [3] it was 15 nM. Moreover, the Selectivity in experiment [5] was 5.2.
In the case of `C[C@H](Cc1ccccc1)NC1CCN(CCCc2c[nH]c3ccc(-n4cnnc4)cc23)CC1`, the IC50 in experiment [1] stood at 170 nM; in experiment [3] it was 5.5 nM. The response in experiment [2] was half-maximal at 6.8 nM (EC50). This compound also came in with an Efficacy in experiment [4] of 71%. For the same compound, the Selectivity in experiment [5] amounted to 31.
For the compound `CC(NC1CCN(CCCc2c[nH]c3ccc(-n4cnnc4)cc23)CC1)c1ccc(F)cc1` (stereo not given), the IC50 in experiment [1] came out at 230 nM; in experiment [3], 1.9 nM. In addition, in experiment [2], the EC50 was 0.5 nM. The compound further returned an Efficacy in experiment [4] of 99%. Also, the Selectivity in experiment [5] stood at 120.
For `COC[C@H](NC1CCN(CCCc2c[nH]c3ccc(-n4cnnc4)cc23)CC1)c1ccccc1`, in that order: 210 nM, 3 nM, 0.9 nM, 93% and 70.
`CN(C1CCN(CCCc2c[nH]c3ccc(-n4cnnc4)cc23)CC1)[C@@H](CO)c1ccccc1`: the IC50 in experiment [1] was 210 nM; in experiment [3], 4.5 nM. This compound returned an EC50 in experiment [2] of 10 nM. Further, the Efficacy in experiment [4] stood at 82%. Besides, in experiment [5], the Selectivity was found to be 47.
For the compound `C[C@H](NC1CCN(CCCc2c[nH]c3ccc(-n4cnnc4)cc23)CC1)c1ccccc1`, the IC50 in experiment [1] is 95 nM; in experiment [3], 0.6 nM. The EC50 in experiment [2] was 12 nM. Further, the Efficacy in experiment [4] was found to be 76%. Moreover, in experiment [5], the Selectivity came out at 160.
For `OCCC(NC1CCN(CCCc2c[nH]c3ccc(-n4cnnc4)cc23)CC1)c1ccccc1` (stereo not given), in that order: 150 nM, 5.5 nM, 5.1 nM, 100% and 27.
In the case of `OC[C@H](NC1CCN(CCCc2c[nH]c3ccc(Cn4cncn4)cc23)CC1)c1ccccc1`, the IC50 is 1300 nM in experiment [6] and 23 nM in experiment [7]. In experiment [2], the EC50 came to 32 nM. This compound registered an Efficacy in experiment [4] of 76%. Further, in experiment [5], the Selectivity was determined as 57.
For the compound `CC#CCN(C)C1CCN(CCCc2c[nH]c3ccc(-n4cnnc4)cc23)CC1`, the IC50 came to 81 nM in experiment [1] and 9.8 nM in experiment [3]. Moreover, the Selectivity in experiment [5] was 8.3.
With `C[C@@H](NC1CCN(CCCc2c[nH]c3ccc(-n4ccnc4)cc23)CC1)c1ccccc1`, the IC50 in experiment [6] came to 110 nM; in experiment [7], 4.2 nM. Also, the EC50 in experiment [2] was 6.2 nM. The compound also came in with an Efficacy in experiment [4] of 65%. In addition, the Selectivity in experiment [5] came to 26.
`OC[C@H](Cc1ccccc1)NC1CCN(CCCc2c[nH]c3ccc(-n4cnnc4)cc23)CC1`: the IC50 in experiment [1] came to 140 nM; in experiment [3], 2.1 nM. The same compound yielded an EC50 in experiment [2] of 3.6 nM. Further, the Efficacy in experiment [4] was 76%. The Selectivity in experiment [5] came to 67.
For `OC[C@@H](Cc1ccccc1)NC1CCN(CCCc2c[nH]c3ccc(-n4cnnc4)cc23)CC1`, in that order: 100 nM, 8.3 nM, 14 nM, 74% and 12.
Turning to `c1ccc(CNC2CCN(CCCc3c[nH]c4ccc(-n5cnnc5)cc34)CC2)cc1`, the figures for the IC50 in experiment [6] and in experiment [7] were 120 nM and 4.6 nM, respectively. The response in experiment [2] was half-maximal at 7.6 nM (EC50). In experiment [4], this compound gave an Efficacy of 76%. The Selectivity in experiment [5] stood at 26.
For the compound `c1ccc(CNCC2CCN(CCCc3c[nH]c4ccc(-n5cnnc5)cc34)CC2)cc1`, the IC50 in experiment [6] came out at 28 nM; in experiment [7], 1.6 nM. Further, a half-maximal response in experiment [2] (EC50) required 5.6 nM. The compound also displayed an Efficacy in experiment [4] of 101%. In experiment [5], the Selectivity was 18.
Turning to `OC[C@@H](NC1CCN(CCCc2c[nH]c3ccc(-n4cnnc4)cc23)CC1)c1ccccc1`, the IC50 in experiment [1] came out at 160 nM; in experiment [3], 3.5 nM. Further, a half-maximal response in experiment [2] (EC50) required 2.6 nM. The Efficacy in experiment [4] is 67%. Besides, the Selectivity in experiment [5] turned out to be 46.
On to `c1ccc2c(c1)CCC2NC1CCN(CCCc2c[nH]c3ccc(-n4cnnc4)cc23)CC1` (stereo not given), for which the IC50 was found to be 280 nM in experiment [6] and 8.9 nM in experiment [7]. For the same compound, the midpoint of the response in experiment [2], the EC50, lay at 25 nM. For the same compound, the Efficacy in experiment [4] is 68%. For the same compound, the Selectivity in experiment [5] came to 31.
For `CN(Cc1cccs1)C1CCN(CCCc2c[nH]c3ccc(-n4cnnc4)cc23)CC1`, in that order: 140 nM, 4.3 nM, 3.5 nM, 81% and 33.
As to `CN(Cc1ccoc1)C1CCN(CCCc2c[nH]c3ccc(-n4cnnc4)cc23)CC1`, the IC50 in experiment [6] was found to be 200 nM; in experiment [7], 8.1 nM. This compound gave an EC50 in experiment [2] of 8.9 nM. This compound returned an Efficacy in experiment [4] of 87%. Also, the Selectivity in experiment [5] turned out to be 25.
With `CN(C1CCN(CCCc2c[nH]c3ccc(-n4cnnc4)cc23)CC1)[C@H](CO)c1ccccc1`, the concentration for half-maximal inhibition (IC50) came out at 71 nM in experiment [1] and 4.3 nM in experiment [3]. Also, the Selectivity in experiment [5] was determined as 17.
Take `CC(=O)Nc1ccc(CNC2CCN(CCCc3c[nH]c4ccc(-n5cnnc5)cc34)CC2)cc1`: the IC50 in experiment [6] is 45 nM; in experiment [7], 3 nM. Besides, in experiment [2], the EC50 came out at 5 nM. The Efficacy in experiment [4] is 75%. The Selectivity in experiment [5] is 15.
For the compound `O=C1N[C@@H](Cc2ccc3[nH]cc(CCCN4CCC(N[C@@H](CO)c5ccccc5)CC4)c3c2)CO1`, the IC50 was 460 nM in experiment [6] and 6.3 nM in experiment [7]. This compound had an EC50 in experiment [2] of 6 nM. Further, in experiment [4], the Efficacy is 83%. Also, in experiment [5], the Selectivity came to 73.
On to `O=S(=O)(NCC1CCN(CCCc2c[nH]c3ccc(-n4cnnc4)cc23)CC1)c1ccccc1`, for which the IC50 in experiment [6] was determined as 60 nM; in experiment [7], 6.2 nM. The EC50 in experiment [2] is 12 nM. Also, in experiment [4], the Efficacy stood at 73%. In experiment [5], the Selectivity is 10.
For `C[C@@H](O)[C@H](NC1CCN(CCCc2c[nH]c3ccc(-n4cnnc4)cc23)CC1)c1ccccc1`, in that order: 48 nM, 0.9 nM, 1 nM, 85% and 53.
The like results for `CN(Cc1ccsc1)C1CCN(CCCc2c[nH]c3ccc(-n4cnnc4)cc23)CC1` were, in that order, 35 nM, 1.5 nM, 4.2 nM, 93% and 23.
For `COC[C@H](NC1CCN(CCCc2c[nH]c3ccc(Cn4cncn4)cc23)CC1)c1ccc(F)cc1`, in that order: 1200 nM, 5 nM, 8.9 nM, 89% and 240.
Take `C[C@@H](NC1CCN(CCCc2c[nH]c3ccc(-n4cnnc4)cc23)CC1)[C@@H](O)c1ccccc1`: the IC50 came out at 210 nM in experiment [1] and 12 nM in experiment [3]. Besides, the Selectivity in experiment [5] was found to be 18.
Consider `O[C@@H]1Cc2ccccc2[C@H]1NC1CCN(CCCc2c[nH]c3ccc(-n4cnnc4)cc23)CC1`, for which the results for the IC50 in experiment [6] and in experiment [7] were 210 nM and 6.6 nM, respectively. In addition, it took 13 nM to reach a half-maximal effect in experiment [2] (EC50). The compound further returned an Efficacy in experiment [4] of 75%. Also, the Selectivity in experiment [5] came out at 32.
As for `OC[C@H](NC1CCN(CCCc2c[nH]c3ccc(-n4ccnc4)cc23)CC1)c1ccccc1`, the IC50 in experiment [6] was 100 nM; in experiment [7] it was 0.7 nM. This compound also displayed an EC50 in experiment [2] of 0.8 nM. In experiment [4], the Efficacy was determined as 74%. In addition, the Selectivity in experiment [5] amounted to 140.
With `CC(=O)Nc1ccc([C@@H](C)NC2CCN(CCCc3c[nH]c4ccc(-n5cnnc5)cc34)CC2)cc1`, the IC50 is 350 nM in experiment [1] and 29 nM in experiment [3]. For the same compound, the Selectivity in experiment [5] is 12.
Take `c1ccc(C2CCCCN2C2CCN(CCCc3c[nH]c4ccc(-n5cnnc5)cc34)CC2)cc1` (stereo not given): the values for the IC50 in experiment [6] and in experiment [7] were 410 nM and 1.9 nM, respectively. Also, in experiment [2], the midpoint of the response, the EC50, lay at 4.7 nM. For the same compound, the Efficacy in experiment [4] was 65%. Moreover, the Selectivity in experiment [5] turned out to be 220.
The like results for `CC(=O)Nc1ccc([C@H](C)NCC2CCN(CCCc3c[nH]c4ccc(-n5cnnc5)cc34)CC2)cc1` were, in that order, 9.3 nM, 0.6 nM, 3 nM, 99% and 16.
Consider `CC(C)=CCN(C)C1CCN(CCCc2c[nH]c3ccc(-n4cnnc4)cc23)CC1`, for which the IC50 was found to be 41 nM in experiment [6] and 0.5 nM in experiment [7]. Besides, it took 1.8 nM to reach a half-maximal effect in experiment [2] (EC50). Besides, the Efficacy in experiment [4] was 115%. In addition, the Selectivity in experiment [5] came out at 82.

Usually IC50 stands for the concentration that gives 50% inhibition. A low value points to inhibition by little substance. What is called EC50 is the concentration needed to bring the measured effect to its halfway point.

Source of the values: ChEMBL document CHEMBL1132157 (J Med Chem, 1999).
